Measured values gathered from unrelated publications.

O=C1CCC(N2C(=O)c3cccc(NCc4cn(Cc5ccc(-c6nc7cc(-c8ccccc8)ccn7c6Nc6ccc(C(=O)O)cc6)cc5)nn4)c3C2=O)C(=O)N1 (stereo not drawn)
CC50 (HCT-116; cell growth or viability; 72 h): 193 µM

C=C(CC(=O)OCOC(=O)OC(C)C)C(=O)O
Papp (PAMPA; 10 µM, 4 h, pH 7.4): < 1 ×10⁻⁶ cm/s

COc1cccc2c(N3CCC(CCP(=O)(O)O)CC3)ncnc12
half-life (EMT6; female BALB/c, tumour; subcutaneous, 50 mg/kg, tumour-bearing): 6.6 h

COCC(=O)N1CCC[C@H](C(=O)NCc2nc(-c3ccccc3)cs2)C1
AUC (male Sprague-Dawley rat, plasma; oral, 3 mg/kg): 110 µM·h

C[C@H]1Oc2cc(cnc2N)-c2c(nn(C)c2C#N)CN(C)C(=O)c2ccc(F)cc21
AUC(0-t) (male Sprague-Dawley rat, plasma; oral, 5 mg/kg, single dose): 1780 ng·h/mL

O=c1[nH]cc(F)c(=O)[nH]1
viability (PC-9; cell growth or viability, CCK-8; 50 µM): 31.9%

CN(Cc1cn(Cc2ccc(-c3nc4cc(-c5ccccc5)ccn4c3Nc3ccc(C(=O)O)cc3)cc2)nn1)c1cccc2c1C(=O)N(C1CCC(=O)NC1=O)C2=O (stereo not drawn)
CC50 (HCT-116; cell growth or viability; 72 h): 190 µM

COc1nc(-c2cccc(-c3ccccc3)c2C)ccc1CNCCNC(=O)CCCCCCCCCCC(=O)N1CCN(CCNC(=O)c2cc3c(=O)n4cccc(C)c4nc3n(CCc3cccs3)c2=N)CC1
AUC(0-inf) (male Sprague-Dawley rat, plasma; intraperitoneal, 4 mg/kg): 2450 ng·h/mL

COCC(=O)N1CCC[C@H](C(=O)NCc2nc(-c3ccc(C#N)cc3)cs2)C1
AUC (male Sprague-Dawley rat, plasma; oral, 3 mg/kg): 120 µM·h
